The IC50 is the midpoint of a concentration-inhibition curve. A higher IC50 goes with a need for much substance.

Some results are limits rather than exact numbers.

Assay [1] concerns Mus musculus. In words: Antagonism of apomorphine induced climbing was determined in female swiss -Wbster mice after (ip) administration of 10 mg/kg. It counts as functional. In a few lines:
(§1)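 Female Swiss-Webster mice (about 20 g) were fasted about 24 h, then given test compound or vehicle ip or po (N = 20 per group). Vehicle was 0.5% w/w hydroxypropylmethylcellulose with 0.1% w/w Tween 80 in water. After 30 min, mice received apomorphine HCl 1.25 mg/kg sc. At 13 min, each mouse was watched for 1 min; score was mean of highest and lowest rung of 27. Groups were compared with vehicle by Student's t-test.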

Assay [2] concerns Mus musculus. In words: Antagonism of apomorphine induced climbing was determined in female swiss -Wbster mice after (ip) administration of 40 mg/kg. It counts as functional. The method, boiled down:
as §1

The subject of assay [3] is Mus musculus. In words: Antagonism of apomorphine induced climbing was determined in female swiss -Wbster mice after (po) administration of 40 mg/kg. It counts as functional. The method, boiled down:
as §1

Assay [4] deals with Mus musculus. Nature of the assay: Antagonism of apomorphine induced swimming was determined in female swiss -Wbster mice after (po) administration of 20 mg/kg. It counts as functional.
A short description of assay [5]: Number of animals showing dyskinesias was determined in haloperidol sensitized 4 cebus monkeys after (po) administration of 40 mg/kg. The assay is classed as functional. In a few lines: (§2)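 Adult female and male Cebus monkeys sensitized with oral haloperidol 1 mg/kg once per week until dyskinetic reactions occurred. Test drug given orally (2 mL/kg) in 0.5% w/w hydroxypropylmethylcellulose with 0.1% w/w Tween 80 in distilled water, at least 2 weeks between treatments. Two observers watched continuously for 6-7 h, recording reaction type and severity every 30 min. Score is monkeys with dyskinesias/monkeys tested.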

Assay [6] deals with Mus musculus. In words: Antagonism of apomorphine induced swimming was determined in female swiss -Wbster mice after (po) administration of 80 mg/kg. It counts as functional.
The test system of assay [7] is Mus musculus. Nature of the assay: Antagonism of apomorphine induced swimming was determined in female swiss -Wbster mice after (po) administration of 40 mg/kg. The assay is classed as functional.
Assay [8] in a line: Number of animals showing dyskinesias was determined in haloperidol sensitized 12 cebus monkeys after (po) administration of 80 mg/kg. The assay is classed as functional. In a few lines: as §2
For assay [9], the system named is Mus musculus. Nature of the assay: Antagonism of apomorphine induced climbing was determined in female swiss -Wbster mice after (ip) administration of 20 mg/kg. The assay is classed as functional. In a few lines: as §1
The nature of assay [10]: Number of animals showing dyskinesias was determined in haloperidol sensitized 2 cebus monkeys after (po) administration of 20 mg/kg. The assay is classed as functional. The method, boiled down:
as §2

In assay [11] the target is D(2) dopamine receptor (Rattus norvegicus) (UniProt P61169). In words: Binding affinity at dopamine receptor D2 from rat by spiropiperidone displacement. In a few lines:
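D2 receptor binding was read as % displacement of spiropiperidone, with test compound at 1000 nM unless stated otherwise. IC50 values used at least five concentrations per compound in triplicate. Each value is the mean of two replicate experiments differing by 5% or less.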

In assay [12] the test system is Mus musculus. Nature of the assay: Antagonism of apomorphine induced climbing was determined in female swiss -Wbster mice after (po) administration of 20 mg/kg. It counts as functional. The method, boiled down:
as §1

For assay [13], the system named is Mus musculus. Nature of the assay: Antagonism of apomorphine induced climbing was determined in female swiss -Wbster mice after (ip) administration of 80 mg/kg. The assay is classed as functional. In a few lines:
as §1

Assay [14] deals with Mus musculus. In words: Antagonism of apomorphine induced climbing was determined in female swiss -Wbster mice after (po) administration of 80 mg/kg. It counts as functional. The method, boiled down: as §1
For assay [15], the system named is Mus musculus. In words: Antagonism of apomorphine induced swimming was determined in female swiss -Webster mice after (po) administration of 20 mg/kg. It counts as functional.
Assay [16] concerns Mus musculus. In words: Antagonism of apomorphine induced swimming was determined in female swiss -Webster mice after (po) administration of 10 mg/kg. It counts as functional. In a few lines:
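Female Swiss-Webster mice (~20 g), food-deprived ~24 h, N = 20 per group; oral dosing in 0.5% w/w hydroxypropylmethylcellulose with 0.1% w/w Tween 80 in water. Apomorphine given; mice placed in a circular tank (5.5 cm water, room temperature) with marks 180° apart. Each 180° swim counted, observed via overhead mirrors; group score derived from swim counts.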

The subject of assay [17] is Mus musculus. Nature of the assay: Antagonism of apomorphine induced swimming was determined in female swiss -Webster mice after (po) administration of 40 mg/kg. It counts as functional.
For assay [18], the system named is Mus musculus. Nature of the assay: Antagonism of apomorphine induced swimming was determined in female swiss -Webster mice after (po) administration of 80 mg/kg. It counts as functional.
For the next assay, the target named is D(2) dopamine receptor (Rattus norvegicus, UniProt P61169). In words: Inhibition of spiropiperidone binding at dopamine receptor D2 of rat.
Chain of D(2) dopamine receptor (P61169 whole entry): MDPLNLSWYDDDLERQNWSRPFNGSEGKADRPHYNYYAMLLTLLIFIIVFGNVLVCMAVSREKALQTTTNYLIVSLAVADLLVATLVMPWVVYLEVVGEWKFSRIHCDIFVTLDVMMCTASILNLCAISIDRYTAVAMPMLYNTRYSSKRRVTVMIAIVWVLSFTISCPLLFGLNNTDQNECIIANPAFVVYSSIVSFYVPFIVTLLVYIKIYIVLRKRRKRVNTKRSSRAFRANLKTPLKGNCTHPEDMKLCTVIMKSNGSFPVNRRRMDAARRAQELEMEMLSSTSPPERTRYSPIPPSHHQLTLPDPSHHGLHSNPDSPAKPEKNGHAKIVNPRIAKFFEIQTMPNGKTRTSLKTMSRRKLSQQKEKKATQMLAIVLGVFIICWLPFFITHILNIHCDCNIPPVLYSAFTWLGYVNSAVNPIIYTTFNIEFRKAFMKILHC
Assay [19] concerns Mus musculus. In words: Antagonism of apomorphine induced climbing was determined in female swiss -Webster mice after (ip) administration of 20 mg/kg. It counts as functional. In a few lines:
as §1

For assay [20], the system named is Mus musculus. In words: Antagonism of apomorphine induced climbing was determined in female swiss -Webster mice after (ip) administration of 2.5 mg/kg. It counts as functional. In a few lines:
as §1

In assay [21] the test system is Mus musculus. In words: Antagonism of apomorphine induced swimming was determined in female swiss -Wbster mice after (po) administration of 10 mg/kg. It counts as functional.
Assay [22] relates to Mus musculus. Nature of the assay: Antagonism of apomorphine induced climbing was determined in female swiss -Webster mice after (ip) administration of 10 mg/kg. The assay is classed as functional. The method, boiled down: as §1
The test system of assay [23] is Mus musculus. Nature of the assay: Antagonism of apomorphine induced swimming was determined in female swiss -Wbster mice after (po) administration of 2.5 mg/kg. It counts as functional.
Assay [24] in a line: Number of animals showing dyskinesias was determined in haloperidol sensitized 3 cebus monkeys after (po) administration of 80 mg/kg. It counts as functional. Particulars: dose 10 mg/kg; in the assay text read “10 mg/kg” for “80 mg/kg”. The method, boiled down: as §2
Assay [25] deals with Mus musculus. In words: Antagonism of apomorphine induced swimming was determined in female swiss -Wbster mice after (po) administration of 5 mg/kg. The assay is classed as functional.
For assay [26], the system named is Mus musculus. Nature of the assay: Antagonism of apomorphine induced climbing was determined in female swiss -Webster mice after (ip) administration of 5 mg/kg. The assay is classed as functional. In a few lines: as §1
The nature of assay [27]: Number of animals showing dyskinesias was determined in haloperidol sensitized 11 cebus monkeys after (po) administration of 40 mg/kg. The assay is classed as functional. In a few lines: (§3)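 Adult male and female Cebus monkeys sensitized with haloperidol 1 mg/kg po weekly until dyskinetic reactions appeared. Drug given orally (2 mL/kg) in 0.5% w/w hydroxypropylmethylcellulose with 0.1% w/w Tween 80, at least 2 weeks between treatments. Two observers watched continuously for 6–7 h, logging reaction type and severity every 30 min. Score is the number of monkeys with dyskinesias over the number tested.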

Assay [28] concerns Mus musculus. In words: Antagonism of apomorphine induced climbing was determined in female swiss -Webster mice after (ip) administration of 80 mg/kg. It counts as functional. In a few lines: as §1
Assay [29] has as its system Mus musculus. In words: Antagonism of apomorphine induced climbing was determined in female swiss -Webster mice after (ip) administration of 40 mg/kg. The assay is classed as functional. In a few lines: as §1
Assay [30] can be described thus: Number of animals showing dyskinesias was determined in haloperidol sensitized 13 cebus monkeys after (po) administration of 20 mg/kg. It counts as functional. In a few lines:
as §3

Assay [31] in a line: Number of animals showing dyskinesias was determined in haloperidol sensitized 13 cebus monkeys after (po) administration of 10 mg/kg. The assay is classed as functional. The method, boiled down: as §3
For assay [32], the system named is Mus musculus. In words: Antagonism of apomorphine induced swimming was determined in female swiss -Webster mice after (ip) administration of 40 mg/kg. The assay is classed as functional.
Assay [33] has as its system Mus musculus. In words: Antagonism of apomorphine induced swimming was determined in female swiss -Webster mice after (ip) administration of 20 mg/kg. The assay is classed as functional.
The nature of assay [34]: Number of animals showing dyskinesias was determined in haloperidol sensitized 2 cebus monkeys after (po) administration of 10 mg/kg. It counts as functional. In a few lines: as §2
For assay [35], the system named is Mus musculus. In words: Antagonism of apomorphine induced swimming was determined in female swiss -Webster mice after (ip) administration of 2.5 mg/kg. The assay is classed as functional.
The subject of assay [36] is Mus musculus. Nature of the assay: Antagonism of apomorphine induced swimming was determined in female swiss -Webster mice after (ip) administration of 5 mg/kg. It counts as functional.
Assay [37] has as its system Mus musculus. Nature of the assay: Antagonism of apomorphine induced swimming was determined in female swiss -Webster mice after (ip) administration of 10 mg/kg. The assay is classed as functional.

Chain of D(2) dopamine receptor (Rattus norvegicus) (P61169 whole entry): as above

Take `OCCOCCN1CCN(C2=Nc3cc(Cl)ccc3Sc3ccccc32)CC1`: the Activity came to 20 with Mus musculus [1]; 8 in the assay on Mus musculus [2]; 24 in the assay on Mus musculus [3]; 1 in the assay with Mus musculus [4]; 1 in the assay on Mus musculus [6]; 1 in the assay with Mus musculus [7]. Also, the Activity came to 12 with Mus musculus [9], 25 with Mus musculus [12], 0 with Mus musculus [13] and 16 in the assay with Mus musculus [14]. Moreover, the No of monkeys in [5], in assay [8] and in assay [10] was 0 each time. For the same compound, in assay [11], the % displacement of spiropiperidone stood at 58%.
In the case of `CN1CCN(C2=Nc3ccc(F)cc3Sc3ccccc32)CC1`, the Activity in the assay on Mus musculus [1] was determined as 18; in the assay with Mus musculus [15] it was 2; with Mus musculus [2] it was 5; with Mus musculus [16] it was 1; in the assay on Mus musculus [17], 3; in the assay on Mus musculus [18], 9. In addition, the Activity in the assay on Mus musculus [9] is listed as 13; with Mus musculus [13], 1. On D(2) dopamine receptor, the IC50 was determined as 963 nM.
In the case of `CN1CCN(C2=Nc3ccc(O)cc3Sc3ccccc32)CC1`, the Activity is 1 in the assay on Mus musculus [19]; 32 in the assay with Mus musculus [4]; 18 with Mus musculus [20]; 34 in the assay with Mus musculus [21]; 1 with Mus musculus [22]; 3 in the assay on Mus musculus [23]. The Activity with Mus musculus [25] is on record as 10; in the assay on Mus musculus [26], 13. The IC50 on D(2) dopamine receptor is 49 nM. The No of monkeys in assay [24] came out at 3.
Consider `CN1CCN(C2=Nc3cc(Cl)ccc3Nc3ccccc32)CC1` [CLOZAPINE], for which the No of monkeys in [27], in [30] and in assay [31] was 0 in each case. Besides, the Activity with Mus musculus [16] is listed as 4; with Mus musculus [19], 19; with Mus musculus [4] it was 3; with Mus musculus [6] it was more than 15; in the assay with Mus musculus [28] it was more than 0; with Mus musculus [29], more than 5. Further, the Activity with Mus musculus [22] is given as 23; with Mus musculus [7], more than 13.
`COCC(CN1CCN(C2=Nc3ccccc3Sc3ccccc32)CC1)OC` (configuration not stated): the Activity turned out to be 2 in the assay with Mus musculus [19]; 33 with Mus musculus [32]; 0 in the assay with Mus musculus [29]; 18 in the assay on Mus musculus [20]; 1 in the assay on Mus musculus [22]; 28 in the assay with Mus musculus [33]. Besides, the Activity in the assay with Mus musculus [26] worked out at 5; with Mus musculus [35] it was 5; with Mus musculus [36], 9; in the assay with Mus musculus [37] it was 17. The compound further gave an IC50 at D(2) dopamine receptor of 795 nM. Besides, the No of monkeys in assay [10] and in [34] was 1 each time.

For the origin of these results see ChEMBL document CHEMBL1134337, “Behavioral approach to nondyskinetic dopamine antagonists: identification of seroquel” (J Med Chem, 2001).
